Usually Km stands for the concentration of substrate that gives half-maximal velocity. What is called kcat is the maximal rate divided by the concentration of active sites. By kcat/Km is commonly meant the turnover number divided by the Michaelis constant.

The results in this text go back to ChEMBL document CHEMBL3286366, “Identification of malic enzyme mutants depending on 1,2,3-triazole moiety-containing nicotinamide adenine dinucleotide analogs” (Bioorg Med Chem Lett, 2014).

The subject of series [1] is Escherichia coli K-12. The experiment in a line: Activity of purified recombinant Escherichia coli K-12 malic enzyme L310K/L404S mutant at 0.2 mM by UV-vis spectrophotometry in presence of L-malate MnCl2. The method in brief:
(§1)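 Screening of malic enzyme mutants with 1,2,3-triazole-containing NAD analogs as cofactor. Each analog was present at 0.2 mM, and the read-out was specific activity.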

Series [2] deals with Escherichia coli K-12. The experiment in a line: Activity of purified recombinant Escherichia coli K-12 malic enzyme L310K/Q401R mutant at 0.2 mM by UV-vis spectrophotometry in presence of L-malate MnCl2. A digest of the protocol: as §1
Series [3] relates to Escherichia coli K-12. Kind of series: Activity of purified recombinant Escherichia coli K-12 malic enzyme L310K/L404S mutant at 0.2 mM by Lineweaver-Burk plot method in presence of L-malate MnCl2.
The subject of series [4] is Escherichia coli K-12. Kind of series: Ratio of Kcat to Km for purified recombinant Escherichia coli K-12 malic enzyme L310K/L404S mutant at 0.2 mM by Lineweaver-Burk plot method in presence of L-malate MnCl2.
In series [5] the test system is Escherichia coli K-12. Kind of series: Activity of purified recombinant Escherichia coli K-12 malic enzyme L310R/L404N mutant at 0.2 mM by UV-vis spectrophotometry in presence of L-malate MnCl2. The method in brief:
as §1

For series [6], the system named is Escherichia coli K-12. Kind of series: Activity of purified recombinant Escherichia coli K-12 malic enzyme L310R/L404C mutant at 0.2 mM by UV-vis spectrophotometry in presence of L-malate MnCl2. The method in brief: as §1
Series [7] concerns Escherichia coli K-12. The experiment in a line: Activity of purified recombinant Escherichia coli K-12 malic enzyme L310R/Q401V mutant at 0.2 mM by UV-vis spectrophotometry in presence of L-malate MnCl2. The method in brief:
as §1

For series [8], the system named is Escherichia coli K-12. Kind of series: Activity of purified recombinant Escherichia coli K-12 malic enzyme L310R/Q401N mutant at 0.2 mM by UV-vis spectrophotometry in presence of L-malate MnCl2. The method in brief:
as §1

In series [9] the test system is Escherichia coli K-12. The experiment in a line: Activity of purified recombinant Escherichia coli K-12 malic enzyme L310R/Q401S mutant at 0.2 mM by UV-vis spectrophotometry in presence of L-malate MnCl2. A digest of the protocol: as §1
Series [10] concerns Escherichia coli K-12. The experiment in a line: Activity of purified recombinant Escherichia coli K-12 malic enzyme L310R/Q401I mutant at 0.2 mM by UV-vis spectrophotometry in presence of L-malate MnCl2. A digest of the protocol: as §1
Compound in series [11]: Cc1ccccc1-c1cn([C@H]2O[C@@H](COP(=O)(O)OP(=O)([O-])OC[C@H]3O[C@@H]([n+]4cccc(C(N)=O)c4)[C@H](O)[C@@H]3O)[C@H](O)[C@@H]2O)nn1
Kind of series: (§2) Ratio of Kcat to Km for purified recombinant Escherichia coli K-12 malic enzyme at 0.2 mM by Lineweaver-Burk plot method in presence of L-malate MnCl2.

Compound in series [12]: NC(=O)c1ccc[n+]([C@@H]2O[C@H](COP(=O)([O-])OP(=O)(O)OC[C@@H]3O[C@H](n4cc(-c5cccc6ccccc56)nn4)[C@@H](O)[C@H]3O)[C@@H](O)[C@H]2O)c1
The series is described as §2.

Compound in series [13]: NC(=O)c1ccc[n+]([C@@H]2O[C@H](COP(=O)([O-])OP(=O)(O)OC[C@@H]3O[C@H](n4cc(-c5ccccc5)nn4)[C@@H](O)[C@H]3O)[C@@H](O)[C@H]2O)c1
Described as §2.

Compound in series [14]: NC(=O)c1ccc[n+]([C@@H]2O[C@H](COP(=O)([O-])OP(=O)(O)OC[C@@H]3O[C@H](n4cnc5c(N)ncnc54)[C@@H](O)[C@H]3O)[C@@H](O)[C@H]2O)c1
Described as §2.

Compound in series [15]: Cc1ccccc1-c1cn([C@H]2O[C@@H](COP(=O)(O)OP(=O)([O-])OC[C@H]3O[C@@H]([n+]4cccc(C(N)=O)c4)[C@H](O)[C@@H]3O)[C@H](O)[C@@H]2O)nn1
Kind of series: (§3) Activity of purified recombinant Escherichia coli K-12 malic enzyme at 0.2 mM by Lineweaver-Burk plot method in presence of L-malate MnCl2.

Compound in series [16]: NC(=O)c1ccc[n+]([C@@H]2O[C@H](COP(=O)([O-])OP(=O)(O)OC[C@@H]3O[C@H](n4cc(-c5cccc6ccccc56)nn4)[C@@H](O)[C@H]3O)[C@@H](O)[C@H]2O)c1
The description is as §3.

Compound in series [17]: NC(=O)c1ccc[n+]([C@@H]2O[C@H](COP(=O)([O-])OP(=O)(O)OC[C@@H]3O[C@H](n4cc(-c5ccccc5)nn4)[C@@H](O)[C@H]3O)[C@@H](O)[C@H]2O)c1
The series is described as §3.

Compound in series [18]: NC(=O)c1ccc[n+]([C@@H]2O[C@H](COP(=O)([O-])OP(=O)(O)OC[C@@H]3O[C@H](n4cnc5c(N)ncnc54)[C@@H](O)[C@H]3O)[C@@H](O)[C@H]2O)c1
The description is as §3.

With `NC(=O)c1ccc[n+]([C@@H]2O[C@H](COP(=O)([O-])OP(=O)(O)OC[C@@H]3O[C@H](n4cc(C(=O)O)nn4)[C@@H](O)[C@H]3O)[C@@H](O)[C@H]2O)c1`, the Activity in series [1] was 0.17 U/mg; in [2], 2.1 U/mg.
On to `NC(=O)c1ccc[n+]([C@@H]2O[C@H](COP(=O)([O-])OP(=O)(O)OC[C@@H]3O[C@H](n4cnc5c(N)ncnc54)[C@@H](O)[C@H]3O)[C@@H](O)[C@H]2O)c1`, for which, in series [3], the Michaelis-Menten constant (Km) is 4100 µM and the kcat is 33.7 s⁻¹. Also, the kcat/Km in [4] was 8200 M⁻¹ s⁻¹.
With `NC(=O)c1ccc[n+]([C@@H]2O[C@H](COP(=O)([O-])OP(=O)(O)OC[C@@H]3O[C@H](n4cc(-c5cccc6ccccc56)nn4)[C@@H](O)[C@H]3O)[C@@H](O)[C@H]2O)c1`, the Michaelis constant (Km) in series [3] is 1000 µM. Moreover, the kcat in series [3] was 68.6 s⁻¹. Moreover, the kcat/Km in series [4] amounted to 68600 M⁻¹ s⁻¹. The Activity came to 10.5 U/mg in series [1]; 0.47 U/mg in series [5]; 0.36 U/mg in series [6]; 0.53 U/mg in series [7]; 2.3 U/mg in series [2]; 0.32 U/mg in series [8].
Take `COc1ccc(-c2cn([C@H]3O[C@@H](COP(=O)(O)OP(=O)([O-])OC[C@H]4O[C@@H]([n+]5cccc(C(N)=O)c5)[C@H](O)[C@@H]4O)[C@H](O)[C@@H]3O)nn2)cc1`: the Activity in [1] is 1.6 U/mg; in [5], 0.51 U/mg; in [6] it was 0.51 U/mg; in series [9], 0.43 U/mg; in series [2] it was 4.3 U/mg; in series [8], 0.43 U/mg. The Activity in [10] was 0.98 U/mg.
For the molecule `NC(=O)c1ccc[n+]([C@@H]2O[C@H](COP(=O)([O-])OP(=O)(O)OC[C@@H]3O[C@H](n4cc(-c5ccccc5)nn4)[C@@H](O)[C@H]3O)[C@@H](O)[C@H]2O)c1`, in series [3], the Km worked out at 2500 µM and the turnover number (kcat) amounted to 16.4 s⁻¹. In series [4], the specificity constant (kcat/Km) was determined as 6700 M⁻¹ s⁻¹.
For `Cc1ccccc1-c1cn([C@H]2O[C@@H](COP(=O)(O)OP(=O)([O-])OC[C@H]3O[C@@H]([n+]4cccc(C(N)=O)c4)[C@H](O)[C@@H]3O)[C@H](O)[C@@H]2O)nn1` the same measures were 1100 µM, 86.7 s⁻¹ and 78800 M⁻¹ s⁻¹.

B1: NAD-dependent malic enzyme (Escherichia coli (strain K12)), P26616 (protein)
chain: MEPKTKKQRSLYIPYAGPVLLEFPLLNKGSAFSMEERRNFNLLGLLPEVVETIEEQAERAWIQYQGFKTEIDKHIYLRNIQDTNETLFYRLVNNHLDEMMPVIYTPTVGAACERFSEIYRRSRGVFISYQNRHNMDDILQNVPNHNIKVIVVTDGERILGLGDQGIGGMGIPIGKLSLYTACGGISPAYTLPVVLDVGTNNQQLLNDPLYMGWRNPRITDDEYYEFVDEFIQAVKQRWPDVLLQFEDFAQKNAMPLLNRYRNEICSFNDDIQGTAAVTVGTLIAASRAAGGQLSEKKIVFLGAGSAGCGIAEMIISQTQREGLSEEAARQKVFMVDRFGLLTDKMPNLLPFQTKLVQKRENLSDWDTDSDVLSLLDVVRNVKPDILIGVSGQTGLFTEEIIREMHKHCPRPIVMPLSNPTSRVEATPQDIIAWTEGNALVATGSPFNPVVWKDKIYPIAQCNNAFIFPGIGLGVIASGASRITDEMLMSASETLAQYSPLVLNGEGMVLPELKDIQKVSRAIAFAVGKMAQQQGVAVKTSAEALQQAIDDNFWQAEYRDYRRTSI
For the molecule B1, the specificity constant (kcat/Km) is 6300 M⁻¹ s⁻¹ in series [11], 2600 M⁻¹ s⁻¹ in [12], 2600 M⁻¹ s⁻¹ in series [13] and 369000 M⁻¹ s⁻¹ in series [14]. The Michaelis constant (Km) in [15] is 1600 µM; in series [16], 1800 µM; in series [17] it was 2900 µM; in series [18], 280 µM. In addition, the kcat in series [15] came out at 10 s⁻¹; in [16] it was 4.6 s⁻¹; in series [17] it was 7.5 s⁻¹; in series [18], 103 s⁻¹.
